Assay results taken from ChEMBL document CHEMBL3813596, “Conformational Constraint of the Glycerol Moiety of Lysophosphatidylserine Affords Compounds with Receptor Subtype Selectivity” (J Med Chem, 2016).
Calls of active or inactive are those of the source. The rule behind the calls is not given here.

Experiments:
[1] = target: Probable G-protein coupled receptor 34 (Mus musculus) (UniProt Q9R1K6); assay: (§1) Agonist activity at mouse GPR34 expressed in HEK293A cells cotransfected with chimeric Galphaq/il after 1.5 hrs by alkaline phosphatase tagged-TGFalpha shedding assay; format: cell-based; details: HEK293-A
[2] = target: Probable G-protein coupled receptor 34 (Mus musculus, UniProt Q9R1K6); assay: as §1; format: cell-based, HEK293-A; details: read-out: EC50
[3] = target: Putative P2Y purinoceptor 10 (Mus musculus) (UniProt Q8BFU7); assay: Intrinsic activity at mouse P2Y10 receptor expressed in HEK293A cells after 1.5 hrs by alkaline phosphatase tagged-TGFalpha shedding assay relative to diF-C3-ph-o-O-C11; format: cell-based; details: HEK293-A
Summary of the method: (§2)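 It is a dimensionless estimate of agonist activity. The GPR34 assay used HEK293A cells with chimeric Gαq/i1 and a 1.5 h incubation; the P2Y10 assay used HEK293A cells.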

[4] = target: Probable G-protein coupled receptor 34 (Mus musculus) (UniProt Q9R1K6); assay: Agonist activity at mouse GPR34 expressed in HEK293A cells cotransfected with chimeric Galphaq/il assessed as increase in intracellular calcium levels at 1 uM measured after 35 secs by calcium 5 dye based fluorescence microplate reader method in presence of probenecid; format: functional, cell-based; details: HEK293-A
Summary of the method: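 HEK293A cells were transfected with mouse GPR34 and Gαq/i1 plasmids, with empty vector plus Gαq/i1 as mock. After 24 h they were seeded in serum-free DMEM at 5 × 10^5 cells/mL for another 24 h. Cells were loaded with Calcium 5 dye for 1 h with 2.5 mM probenecid and given compound at 1 μM or 100 nM near 35 s. Fluorescence was recorded by plate reader, with SD of triplicates.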

[5] = target: Probable G-protein coupled receptor 34 (Mus musculus) (UniProt Q9R1K6); assay: Intrinsic activity at mouse GPR34 expressed in HEK293A cells cotransfected with chimeric Galphaq/il after 1.5 hrs by alkaline phosphatase tagged-TGFalpha shedding assay relative to O-(Hydroxy(((2R,3R)-2-(((3-(2-((3-phenoxybenzyl)oxy)phenyl)-propanoyl)oxy)methyl)tetrahydro-2H-pyran-3-yl)oxy)phosphoryl)-L-serine; format: cell-based; details: HEK293-A; summary of the method: as §2
[6] = target: Putative P2Y purinoceptor 10 (Mus musculus, UniProt Q8BFU7); assay: (§3) Agonist activity at mouse P2Y10 receptor expressed in HEK293A cells after 1.5 hrs by alkaline phosphatase tagged-TGFalpha shedding assay; format: cell-based, HEK293-A
Summary of the method: (§4)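 Transient transfection of HEK293 cells with AP-TGFα plus the mouse receptor. For GPR34, HEK293A cells also got a chimeric Gαq/i1 subunit; P2Y10 was run in HEK293A and GPR174 in HEK293FT. Cells were seeded 24 h post-transfection in 5 mM HEPES (pH 7.4) HBSS onto serial 3.2-fold compound dilutions (top final 32 μM or lower, limited by mock-cell signal). Ki16425 was present, and incubation ran 1.5 h.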

[7] = target: Putative P2Y purinoceptor 10 (Mus musculus) (UniProt Q8BFU7); assay: as §3; format: cell-based; details: HEK293-A; summary of the method: as §4
[8] = target: Putative P2Y purinoceptor 10 (Mus musculus) (UniProt Q8BFU7); assay: Agonist activity at mouse P2Y10 receptor expressed in rat McA-RH7777 cells assessed as induction of actin stress fiber formation at 100 nM after 30 mins by Alexa fluor 594-labelled phalloidin/DAPI staining based fluorescence microscopy; format: cell-based
Summary of the method: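 McA-RH7777 rat hepatoma cells stably expressing mouse P2Y10, or mock-infected, seeded on collagen I at 2.5 × 10^4 cells/well, grown 24 h in 10% FBS DMEM. Serum-starved 1 h in 0.01% BSA DMEM, stimulated 30 min. Fixed in 4% paraformaldehyde, Triton X-100 permeabilised, stained 1 h with Alexa 594-phalloidin (1.5 μg/mL) and DAPI (1 μg/mL). Scored by fluorescence imaging.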

[9] = target: Probable G-protein coupled receptor 174 (Mus musculus) (UniProt Q3U507); assay: Agonist activity at mouse GPR174 expressed in HEK293FT cells after 1.5 hrs by alkaline phosphatase tagged-TGFalpha shedding assay; format: cell-based; summary of the method: as §4
HEK293-A = assay: Selectivity ratio of EC50 for mouse P2Y10 receptor expressed in HEK293A cells to EC50 for mouse GPR34 expressed in HEK293A cells; format: cell-based

Sequence of Putative P2Y purinoceptor 10 (Mus musculus) (Q8BFU7 whole entry): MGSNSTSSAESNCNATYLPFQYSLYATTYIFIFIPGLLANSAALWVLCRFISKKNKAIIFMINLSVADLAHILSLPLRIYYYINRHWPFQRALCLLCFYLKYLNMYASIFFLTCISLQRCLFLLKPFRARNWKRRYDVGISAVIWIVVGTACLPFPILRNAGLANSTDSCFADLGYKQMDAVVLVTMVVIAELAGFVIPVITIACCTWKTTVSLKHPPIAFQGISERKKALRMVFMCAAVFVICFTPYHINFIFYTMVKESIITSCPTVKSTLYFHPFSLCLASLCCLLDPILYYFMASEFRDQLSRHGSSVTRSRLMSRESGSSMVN
Sequence of Putative P2Y purinoceptor 10 (Q8BFU7 whole entry): as above
Sequence of Probable G-protein coupled receptor 34 (Q9R1K6 whole entry): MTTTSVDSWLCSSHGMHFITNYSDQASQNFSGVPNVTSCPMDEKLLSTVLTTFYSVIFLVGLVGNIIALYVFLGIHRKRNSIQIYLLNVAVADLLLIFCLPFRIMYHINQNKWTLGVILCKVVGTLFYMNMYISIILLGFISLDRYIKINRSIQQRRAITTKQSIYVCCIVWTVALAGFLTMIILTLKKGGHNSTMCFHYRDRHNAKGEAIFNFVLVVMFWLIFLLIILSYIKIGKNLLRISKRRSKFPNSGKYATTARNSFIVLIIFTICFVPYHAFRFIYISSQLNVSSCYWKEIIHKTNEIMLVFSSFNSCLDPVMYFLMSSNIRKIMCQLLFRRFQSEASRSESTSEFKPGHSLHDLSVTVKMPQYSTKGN
Sequence of Probable G-protein coupled receptor 34 (Mus musculus) (Q9R1K6 whole entry): as above
Sequence of Probable G-protein coupled receptor 174 (Mus musculus) (Q3U507 whole entry): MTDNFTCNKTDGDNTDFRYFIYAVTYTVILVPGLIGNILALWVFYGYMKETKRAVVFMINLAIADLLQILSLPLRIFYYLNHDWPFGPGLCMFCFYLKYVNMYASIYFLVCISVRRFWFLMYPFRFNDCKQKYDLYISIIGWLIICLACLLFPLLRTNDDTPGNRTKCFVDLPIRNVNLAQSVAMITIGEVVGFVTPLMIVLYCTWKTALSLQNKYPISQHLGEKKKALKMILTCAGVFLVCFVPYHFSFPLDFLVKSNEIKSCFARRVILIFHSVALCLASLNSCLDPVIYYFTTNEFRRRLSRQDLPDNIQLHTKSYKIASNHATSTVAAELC

Row | Compound | Emax [1] [%] | EC50 [2] [µM] | Intrinsic activity [3] | Activity [4] | Intrinsic activity [5] | EC50 ([6]; read-out: EC50) [µM] | Emax [7] | EC50 ([6]; hek293-a) | Activity [8] | Activity [9] | Ratio EC50 (HEK293-A)
1 | N[C@@H](COP(=O)(O)OC[C@H]1OCCC[C@H]1OC(=O)CCc1ccccc1OCc1cccc(Oc2ccccc2)c1)C(=O)O | 17.7 | 0.19 | inactive | Active | 0.85 | > 1 | inactive |  | inactive | inactive | 100
2 | N[C@@H](COP(=O)(O)OC[C@H]1OCCC[C@H]1OC(=O)CCc1ccccc1OCc1cccc(Oc2ccc(Cl)cc2)c1)C(=O)O | 15.1 | 0.12 | inactive | Active | 1.2 | > 1 | inactive |  |  |  | 
3 | N[C@@H](COP(=O)(O)O[C@@H]1CCCO[C@@H]1COC(=O)CCc1ccccc1OCc1cccc(Oc2ccccc2)c1)C(=O)O | 14.8 | 0.14 | inactive | Active |  | > 1 | inactive |  | inactive | inactive | 100

The next molecules have a lower EC50 [2] than those just listed; values first:

Row | Emax [1] [%] | EC50 [2] [µM] | Intrinsic activity [3] | Activity [4] | Intrinsic activity [5] | EC50 ([6]; read-out: EC50) [µM] | Emax [7] | EC50 ([6]; hek293-a) | Activity [8] | Activity [9] | Compound | Ratio EC50 (HEK293-A)
4 | 16.6 | 0.037 | inactive | Active | 3.8 | > 1 | inactive |  |  |  | N[C@@H](COP(=O)(O)O[C@@H]1CCCO[C@@H]1COC(=O)CCc1ccccc1OCc1cccc(Oc2ccc(Cl)cc2)c1)C(=O)O | 
5 | 16 | 0.077 |  | Active | 1.9 |  |  | Not Active |  |  | Cc1ccc(Oc2cccc(COc3ccccc3CCC(=O)O[C@@H]3CCCO[C@@H]3COP(=O)(O)OC[C@H](N)C(=O)O)c2)cc1 | 
6 | 15.2 | 0.036 | inactive | Active | 3.6 | > 1 | inactive |  |  |  | Cc1ccc(Oc2cccc(COc3ccccc3CCC(=O)OC[C@H]3OCCC[C@H]3OP(=O)(O)OC[C@H](N)C(=O)O)c2)cc1 | 
